Measurements as given in ChEMBL document CHEMBL2440102, “Furanylazaindoles: potent anticancer agents in vitro and in vivo” (J Med Chem, 2013).
Active and inactive are the calls of the source. No cut-off for these calls is given here.

Tests used:
Tubulin = test: Displacement of [3H]-colchicine from biotin-labeled tubulin (unknown origin) after 2 hrs by scintillation proximity assay; type: protein-complex assay, Homo sapiens
Tubulin (Homo sapiens) [1] = target: T1, Tubulin (Homo sapiens) (UniProt P68371+Q9H4B7+P0DPH7+P68366+Q13509+Q71U36+P04350+Q3ZCM7+P07437+P68363+Q9BQE3+Q6PEY2+Q13885+Q9BVA1+Q9BUF5); test: Displacement of [3H]-colchicine from biotin-labeled tubulin (unknown origin) at 5 uM after 2 hrs by scintillation proximity assay relative to control; type: protein-complex assay
Tubulin (Homo sapiens) [2] = target: T1, Tubulin (Homo sapiens); test: Displacement of [3H]-colchicine from biotin-labeled tubulin (unknown origin) at 1 uM after 2 hrs by scintillation proximity assay relative to control; type: protein-complex assay
HUVEC [3] = test: Induction of vascular disrupting activity in HUVEC assessed as VEGF-induced tube formation at 1000 nM after 4 hrs by microscopic analysis; type: functional, cell-based; conditions: Homo sapiens
Summary of the method: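 HUVECs plated at 2×10^4 cells/well on Matrigel in 20% FBS M199 with 20 ng/mL VEGF; capillaries formed over 4 h before compound or DMSO vehicle added. Imaged at addition and 4 h later; capillary tube networks counted manually under microscope (100×). Expressed relative to vehicle; mean ± SD of three separate experiments.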

HUVEC [4] = test: Induction of vascular disrupting activity in HUVEC assessed as VEGF-induced tube formation at 100 to 1000 nM after 4 hrs by microscopic analysis; type: functional, cell-based; conditions: Homo sapiens
[5] = Inhibition of bovine brain MAP-rich tubulin polymerization measured every 30 secs for 30 mins by turbidometric method; set-up: species or system Bos taurus
[6] = Cytotoxicity against human KB-7d cells overexpressing MRP assessed as growth inhibition after 72 hrs by methylene blue staining-based assay; type: functional, cell-based; conditions: KB7D
[7] = Cytotoxicity against human KB-S15 cells overexpressing P-gp170/MDR assessed as growth inhibition after 72 hrs by methylene blue staining-based assay; type: functional, cell-based; conditions: KB-S15, 72 h
[8] = Cytotoxicity against human KB-VIN10 cells overexpressing P-gp170/MDR assessed as growth inhibition after 72 hrs by methylene blue staining-based assay; type: functional, cell-based; conditions: KB-VIN10, 72 h
[9] = Cytotoxicity against human H460 cells assessed as growth inhibition after 72 hrs by methylene blue staining-based assay; type: functional, cell-based; conditions: NCI-H460, 72 h
MKN-45 = test: Cytotoxicity against human MKN45 cells assessed as growth inhibition after 72 hrs by methylene blue staining-based assay; type: functional, cell-based; conditions: MKN-45, 72 h
HT-29 = test: Cytotoxicity against human HT-29 cells assessed as growth inhibition after 72 hrs by methylene blue staining-based assay; type: functional, cell-based; conditions: HT-29, 72 h
KB [10] = test: Cytotoxicity against human KB cells assessed as growth inhibition after 72 hrs by methylene blue staining-based assay; type: functional, cell-based
KB [11] = test: Induction of microtubule depolymerization in human KB cells at 1 uM after 6 hrs by immunofluorescence microscopic analysis; type: cell-based
Summary of the method: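 KB cells on coverslips exposed to compound for 6 h; fixed in MeOH/Me2CO (1:1) at -20 °C for 1 h, blocked with 5% skim milk in PBS for 1 h, then anti-α-tubulin monoclonal (1:500) for 2 h and FITC-conjugated secondary (1:200) for 1 h at room temperature. Microtubule network viewed by fluorescence microscopy.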

`COc1ccc(S(=O)(=O)n2ccc3ccnc(-c4ccco4)c32)cc1` gave a Ki (Tubulin) of 380 nM, an inhibition (Tubulin (Homo sapiens) [1]) of 81% and an inhibition (Tubulin (Homo sapiens) [2]) of 63%.

Compound `COc1ccc(S(=O)(=O)n2ccc3ccnc(-c4ccc(C(F)(F)F)cc4)c32)cc1` has an inhibition (Tubulin (Homo sapiens) [1]) of 65% and an inhibition (Tubulin (Homo sapiens) [2]) of 35%.

`COc1ccc(S(=O)(=O)n2ccc3ccnc(-c4ccc(Cl)cc4)c32)cc1` gave an inhibition (Tubulin (Homo sapiens) [1]) of 72% and an inhibition (Tubulin (Homo sapiens) [2]) of 41%.

Compound `COc1ccc(S(=O)(=O)n2ccc3ccnc(-c4ccc(N(C)C)cc4)c32)cc1` has an inhibition (Tubulin (Homo sapiens) [1]) of 74% and an inhibition (Tubulin (Homo sapiens) [2]) of 41%.

Compound `COc1ccc(S(=O)(=O)n2ccc3ccnc(-c4ccc([N+](=O)[O-])cc4)c32)cc1` has an inhibition (Tubulin (Homo sapiens) [1]) of 46% and an inhibition (Tubulin (Homo sapiens) [2]) of 21%.

In the case of `COc1ccc(S(=O)(=O)n2ccc3ccnc(-c4ccccc4)c32)cc1`, the inhibition (Tubulin (Homo sapiens) [1]) is reported as 63% and the inhibition (Tubulin (Homo sapiens) [2]) is reported as 42%.

With `COc1ccc(S(=O)(=O)n2ccc3ccnc(-c4cccs4)c32)cc1` the inhibition (Tubulin (Homo sapiens) [1]) was 70% and the inhibition (Tubulin (Homo sapiens) [2]) was 30%.

In the case of `COc1ccc(S(=O)(=O)n2ccc3ccnc(-c4ccncc4)c32)cc1`, the inhibition (Tubulin (Homo sapiens) [1]) is reported as 59% and the inhibition (Tubulin (Homo sapiens) [2]) is reported as 35%.

With `O=c1[nH]cc(F)c(=O)[nH]1` the Activity (HUVEC [3]) was “inactive”.

With `COc1ccc(S(=O)(=O)Nc2cccnc2Nc2ccc(O)cc2)cc1` [ABT-751] the Activity (HUVEC [4]) was “Active”, the Ki (Tubulin) was 1510 nM and the IC50 [5] was 3300 nM. For the same compound, the IC50 [6] was 205 nM, the IC50 [7] was 206 nM and the IC50 [8] was 227 nM. For the same compound, the IC50 [9] was 218 nM, the IC50 (MKN-45) was 166 nM and the IC50 (HT-29) was 339 nM. The IC50 (KB [10]) was 251 nM.

With `COc1cc2c(c(OC)c1OC)-c1ccc(OC)c(=O)cc1[C@@H](NC(C)=O)CC2` [COLCHICINE] the Activity (KB [11]) was “Active”, the IC50 [6] was 51.8 nM and the IC50 [7] was 35.4 nM. The IC50 [8] was 122 nM, the IC50 [9] was 19.8 nM and the IC50 (MKN-45) was 11.5 nM. For the same compound, the IC50 (HT-29) was 15.2 nM.

`COc1ccc(/C=C\c2cc(OC)c(OC)c(OC)c2)cc1O` [COMBRETASTATIN A4] gave an IC50 [5] of 2100 nM.

For `COc1cc([C@@H]2c3cc4c(cc3[C@@H](O[C@@H]3O[C@@H]5CO[C@@H](C)O[C@H]5[C@H](O)[C@H]3O)[C@H]3COC(=O)[C@H]23)OCO4)cc(OC)c1O` [ETOPOSIDE], the IC50 [6] was 54000 nM, the IC50 [7] was 3500 nM and the IC50 [8] was 23000 nM.

In the case of `CC(=O)O[C@H]1C(=O)[C@@]2(C)[C@H]([C@H](OC(=O)c3ccccc3)[C@]3(O)C[C@H](OC(=O)[C@H](O)[C@@H](NC(=O)c4ccccc4)c4ccccc4)C(C)=C1C3(C)C)[C@]1(OC(C)=O)CO[C@@H]1C[C@@H]2O` [PACLITAXEL], the Activity (KB [11]) is reported as “inactive”, the IC50 [6] is reported as 7.9 nM and the IC50 (KB [10]) is reported as 4.1 nM.

In the case of `CC[C@]1(O)C[C@H]2CN(CCc3c([nH]c4ccccc34)[C@@](C(=O)OC)(c3cc4c(cc3OC)N(C=O)[C@H]3[C@@](O)(C(=O)OC)[C@H](OC(C)=O)[C@]5(CC)C=CCN6CC[C@]43[C@@H]65)C2)C1` [VINCRISTINE], the IC50 [6] is reported as 1.2 nM and the IC50 (KB [10]) is reported as 0.6 nM.
